Series [1] relates to Schistosoma mansoni. The experiment in a line: Antischistosomal activity in juvenile Schistosoma mansoni infected in mouse assessed as female worm reduction at 400 mg/kg, po after 28 days. The series is classed as functional. On the set-up: scale not given: the % may be the effect or the level left. The essentials:
(§1)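 Mice were infected with about 80 cercariae on day 0. A single oral dose was given, dissolved or suspended in 3% ethanol/7% Tween 80 vehicle: groups of three mice on day 21 (juvenile) and groups of five on day 49 (adult). Mice were killed by CO₂ 28 days after treatment and dissected for total and female worm counts versus vehicle controls. Medians were compared by Kruskal–Wallis test.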

For series [2], the system named is Schistosoma mansoni. The experiment in a line: Antischistosomal activity in juvenile Schistosoma mansoni infected in mouse assessed as total worm reduction at 400 mg/kg, po after 28 days. Type of series: functional. Also on record: scale not given: the % may be the effect or the level left. The method, boiled down:
as §1

Series [3] has as its system Schistosoma mansoni. Briefly: Antischistosomal activity in adult Schistosoma mansoni infected in mouse assessed as female worm reduction at 400 mg/kg, po after 28 days. Type of series: functional. On the set-up: scale not given: the % may be the effect or the level left. The essentials:
as §1

Series [4] has as its system Schistosoma mansoni. Briefly: Antischistosomal activity against adult Schistosoma mansoni assessed as motility reduction at 10 ug/ml after 120 hrs. The series is classed as functional. Also on record: scale not given: the % may be the effect or the level left. The method, boiled down:
(§2)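 Adult worms were recovered from infected mice by portal perfusion with warm DMEM containing 2 mM L-glutamine, penicillin/streptomycin, 20 mM Hepes and heparin. Host red cells were removed and the worms moved to DMEM with 10% FCS, glutamine and antibiotics. Compounds were added from 10 mg/mL DMSO stocks. At 120 h, motility disturbances and morphological changes were scored.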

Series [5] deals with Schistosoma mansoni. The experiment in a line: Antischistosomal activity in adult Schistosoma mansoni infected in mouse assessed as total worm reduction at 400 mg/kg, po after 28 days. The series is classed as functional. On the set-up: scale not given: the % may be the effect or the level left. The essentials:
as §1

For series [6], the system named is Schistosoma mansoni. Briefly: Antischistosomal activity against adult Schistosoma mansoni assessed as morphological changes at 10 ug/ml after 120 hrs. Type of series: functional, organism-based. The method, boiled down:
as §2

Series [7] relates to Liver microsomes. Briefly: Metabolic stability in human liver microsomes at 1 uM after 120 mins by LC-MS/MS. The series is classed as ADME, Microsome. The note with it: 2 h. The method, boiled down: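 Compound at 1 µM was incubated at 37 °C with 0.5 mg/mL microsomes. Reactions were started with an NADPH-regenerating system and stopped with ice-cold MeOH. Loss of parent compound over 120 min was followed by LC–MS/MS.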

Series [8] relates to Schistosoma mansoni. Briefly: Antischistosomal activity against adult Schistosoma mansoni. The series is classed as functional, organism-based.
Series [9] deals with Schistosoma mansoni. The experiment in a line: Antischistosomal activity in juvenile Schistosoma mansoni infected in mouse assessed as total worm reduction at 200 mg/kg, po after 28 days. Type of series: functional. Also on record: scale not given: the % may be the effect or the level left. The method, boiled down: (§3)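 Mice infected with ca. 80 S. mansoni cercariae on day 0; single oral dose given on day 21 post-infection (juvenile stage) in 3% ethanol/7% Tween 80 vehicle, groups of three mice. Sacrificed by CO₂ 28 days post-treatment and dissected; total and female worm reduction rates versus vehicle controls, Kruskal–Wallis test comparing medians.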

The subject of series [10] is Schistosoma mansoni. Briefly: Antischistosomal activity in juvenile Schistosoma mansoni infected in mouse assessed as female worm reduction at 200 mg/kg, po after 28 days. Type of series: functional. Also on record: scale not given: the % may be the effect or the level left. The method, boiled down:
as §3

Structures are written as SMILES. Converted amounts (≈) assume the structure as drawn. The source made the active and inactive calls. The calls are words filed in the database; no cut-off is given here.

On to `O=C1CCC(C(=O)N2CC(=O)N3CCc4ccccc4C3C2)CC1` (racemic), for which the Activity in series [1] is reported as 41%; in series [2] it was 25%; in series [3], 81%; in series [4] it was 0%; in series [5], 79%. Also, the result in [6] was Active.
In the case of `O=C(C1CCC(F)(F)CC1)N1CC(=O)N2CCc3ccccc3C2C1` (stereo not drawn), the Activity is given as 44% in [1]; 38% in series [2]; 39% in series [3]; 25% in series [4]; 40% in [5]. The Stability result in [7] is recorded as “Stable”. Besides, the outcome in series [6] was Active.
As for `O=C(N1CCOCC1)N1CC(=O)N2CCc3ccccc3C2C1` (stereo not drawn), the Activity was 22% in [1]; 14% in series [2]; 0% in series [3]; 0% in [4]; 0% in series [5]. Moreover, in series [6], the result was inactive.
For the molecule `O=C1CN(C(=O)[C@H]2CC[C@]3(CC2)OO[C@]2(O3)C3CC4CC(C3)CC2C4)CC2c3ccccc3CCN12` (stereo partly drawn), the Activity in series [1], in series [2], in series [3], in series [4] and in [5] was 0% throughout. Further, the result in series [6] was inactive.
For `O=C(N1CCC(F)(F)CC1)N1CC(=O)N2CCc3ccccc3C2C1` (stereo not drawn), the Activity in series [1] is 38%; in series [2] it was 38%; in [3], 0%; in series [4] it was 0%; in series [5] it was 12%. The Stability entry in series [7] is on record as “Stable”. The outcome in series [6] was inactive.
In the case of `O=C(N1CCNCC1)N1CC(=O)N2CCc3ccccc3C2C1` (stereo not drawn), the Activity in series [1] was 23%; in series [2] it was 25%; in [3] it was 0%; in series [4], 0%; in [5], 0%. Also, the outcome in [6] was inactive.
On to `O=C(C1CCCCC1)N1CC(=O)N2CCc3ccccc3C2C1` (stereo not drawn) [PRAZIQUANTEL], for which the Activity in series [1] is 18%; in series [2], 7%; in [3], 98%; in series [4], 100%; in series [5], 96%. Also, in series [8], half-maximal inhibition (IC50) required 0.37 µg/mL (≈ 1.18 µM). Also, the result in [6] was Active.
On to `O=C1CN(C(=O)C23CC4CC(CC(C4)C2)C3)CC2c3ccccc3CCN12` (stereo not drawn), for which the Activity in series [1] was found to be 56%; in series [2] it was 42%; in series [3], 0%; in series [4], 0%; in series [5] it was 0%. Further, the outcome in [6] was inactive.
With `O=C(N1CCCCC1)N1CC(=O)N2CCc3ccccc3C2C1` (stereo not drawn), the Activity stood at 34% in series [1]; 27% in series [2]; 9% in [3]; 38% in series [4]; 1% in series [5]. Further, the outcome in series [6] was Active.
Consider `O=C1CN(C(=O)[C@H]2CC[C@]3(CC2)OO[C@]2(O3)C3CC4CC(C3)CC2C4)CCN1`, for which the Activity in [9] turned out to be 85%; in series [3] it was 13%; in [10] it was 85%; in series [4], 0%; in series [5] it was 1%. Also, the result in [6] was inactive.

These data come from ChEMBL document CHEMBL1156158, “Praziquantel analogs with activity against juvenile Schistosoma mansoni” (Bioorg Med Chem Lett, 2010).
